From ChEMBL document CHEMBL4425095, “Novel Cephalosporins Selectively Active on Nonreplicating Mycobacterium tuberculosis” (J Med Chem, 2016)
≈ marks a conversion by molar mass, not a printed value. Calls of active or inactive are those of the source. The rule behind the calls is not given here.

Key:
[1] = tested on: Mycobacterium tuberculosis; assay: Antimycobacterial activity against non-replicating Mycobacterium tuberculosis mc2 6220 harboring panCD/lysA deletion mutant incubated for 3 days measured at OD580 = 0.1 by two-fold serial dilution method; format: functional
Summary of the method: (§1)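 M. tuberculosis mc26220 washed twice in PBS-tyloxapol and resuspended in Sauton's-based nonreplicating medium (pH 5.0, butyrate 0.05%, BSA, tyloxapol, lysine, pantothenate, 0.5 mM NaNO2). Incubated at 1% O2, 5% CO2 with 2-fold serially diluted compound from DMSO. After 3 days, diluted 5-fold in fresh replicating medium for outgrowth at 20% O2. Reported as MIC90.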

[2] = tested on: Mycobacterium tuberculosis; assay: Antimycobacterial activity against replicating Mycobacterium tuberculosis mc2 6220 harboring panCD/lysA deletion mutant by two-fold serial dilution method; format: functional
Summary of the method: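 M. tuberculosis mc26220 in replicating medium supplemented with glycerol (final 0.5%), OADC, casamino acids 0.05%, lysine 240 μg/mL and pantothenate 24 μg/mL. Exposed to 2-fold serially diluted compound from DMSO. OD580 read after 7 days at 20% O2, 5% CO2. Reported as MIC90.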

[3] = tested on: Mycobacterium tuberculosis; assay: Antimycobacterial activity against non-replicating Mycobacterium tuberculosis mc2 6220 harboring panCD/lysA deletion mutant incubated for 3 days measured at OD580 = 0.01 by two-fold serial dilution method; format: functional; summary of the method: as §1
[4] = tested on: Mycobacterium tuberculosis; assay: Antimycobacterial activity against non-replicating Mycobacterium tuberculosis mc2 6220 harboring panCD/lysA deletion mutant incubated for 7 days measured at OD580 = 0.1 by two-fold serial dilution method; format: functional; summary of the method: as §1
[5] = tested on: Mycobacterium tuberculosis; assay: Antimycobacterial activity against replicating Mycobacterium tuberculosis mc2 6220 harboring panCD/lysA deletion mutant incubated for 3 days measured at OD580 = 0.01 by two-fold serial dilution method; format: functional
[6] = tested on: Mycobacterium tuberculosis; assay: Antimycobacterial activity against non-replicating Mycobacterium tuberculosis mc2 6220 harboring panCD/lysA deletion mutant incubated for 6 days measured at OD580 = 0.1 by two-fold serial dilution method; format: functional; summary of the method: as §1
[7] = tested on: Mycobacterium tuberculosis; assay: Antimycobacterial activity against non-replicating Mycobacterium tuberculosis mc2 6220 harboring panCD/lysA deletion mutant incubated for 7 days measured at OD580 = 0.01 by high throughput screen assay; format: functional, organism-based
[8] = tested on: Mycobacterium tuberculosis; assay: Antimycobacterial activity against non-replicating Mycobacterium tuberculosis mc2 6220 harboring panCD/lysA deletion mutant incubated for 7 days measured at OD580 = 0.01 by two-fold serial dilution method; format: functional; summary of the method: as §1
[9] = tested on: Mycobacterium tuberculosis; assay: Antimycobacterial activity against non-replicating Mycobacterium tuberculosis mc2 6220 harboring panCD/lysA deletion mutant incubated for 6 days measured at OD580 = 0.01 by two-fold serial dilution method; format: functional; summary of the method: as §1

Compound | MIC90 [1] [µg/mL] | MIC90 [2] [µg/mL] | MIC90 [4] [µg/mL] | MIC90 [8] [µg/mL] | other results
C#CCOC(=O)C1=C(C)CS[C@@H]2[C@H](NC(=O)CCc3ccc(Cl)cc3)C(=O)N12 | 7.85 (≈ 18.7 µM) | >100 |  |  | MIC90 [3]: 0.56 µg/mL (≈ 1.34 µM)
CCCOC[C@H]1C(C)=CS[C@@H]2[C@H](NC(=O)COc3ccccc3)C(=O)N21 | >100 | >100 |  |  | 
COC(=O)C1=C(C)CS[C@@H]2[C@H](NC(=O)CCc3ccc(OC)cc3)C(=O)N12 |  | 59.82 (≈ 153 µM) | 3.28 (≈ 8.4 µM) |  | MIC90 [3]: 0.39 µg/mL (≈ 0.999 µM)
CC1=C(c2nc(C)no2)N2C(=O)[C@@H](NC(=O)COc3cccc(Cl)c3)[C@H]2SC1 | 2.59 (≈ 6.15 µM) | >100 |  |  | 
CC1=C(c2nc(C)no2)N2C(=O)[C@@H](NC(=O)COc3ccc(C)cc3)[C@H]2SC1 | 7.42 (≈ 18.5 µM) | >100 |  |  | 
CCCN[C@@H]1C(=O)N2C(C(=O)OCCC)=C(C)CS[C@H]12 | 2.69 (≈ 9.01 µM) | >100 |  |  | MIC90 [5]: >100 µg/mL; MIC90 [6]: 0.45 µg/mL (≈ 1.51 µM); MIC90 [3]: 0.7 µg/mL (≈ 2.35 µM); Activity [7]: Active
CCCc1noc(C2=C(C)CS[C@@H]3[C@H](NC(=O)COc4ccc(C)cc4)C(=O)N23)n1 | 14.31 (≈ 33.4 µM) | >100 |  |  | 
CCCOC(=O)N[C@@H]1C(=O)N2C(C(=O)OCCC)=C(C)CS[C@H]12 | 2.61 (≈ 7.62 µM) | 55.44 (≈ 162 µM) |  |  | MIC90 [5]: 55.44 µg/mL (≈ 162 µM); MIC90 [6]: 0.52 µg/mL (≈ 1.52 µM); MIC90 [3]: 3.11 µg/mL (≈ 9.08 µM); Activity [7]: Active
CC1=CS[C@@H]2[C@H](NC(=O)COc3ccccc3)C(=O)N2[C@H]1CO | >100 | >100 |  |  | 
CCCc1noc(C2=C(C)CS[C@@H]3[C@H](NC(=O)Cc4ccc(Cl)cc4)C(=O)N23)n1 | 2.63 (≈ 6.07 µM) | >100 |  |  | 
CCC(C)OC(=O)C1=C(C)CS[C@@H]2[C@H](NC(=O)CCc3ccc(OC)cc3)C(=O)N12 (some centres not stated) |  | >100 | 2.95 (≈ 6.82 µM) | 1.57 (≈ 3.63 µM) | 
CCCCOc1ccc(CCC(=O)N[C@@H]2C(=O)N3C(c4nc(C)no4)=C(C)CS[C@H]23)cc1 | 59.36 (≈ 130 µM) | >100 |  |  | 
CC1=C(C(=O)O)N2C(=O)[C@@H](NC(=O)[C@H](N)c3ccccc3)[C@H]2SC1 [CEPHALEXIN ANHYDROUS] | 61.35 (≈ 177 µM) | 33.99 (≈ 97.8 µM) | 100 (≈ 288 µM) |  | MIC90 [5]: 33.99 µg/mL (≈ 97.8 µM); MIC90 [6]: 70.42 µg/mL (≈ 203 µM); MIC90 [3]: 97.93 µg/mL (≈ 282 µM)
C#CCOC(=O)C1=C(C)CS[C@@H]2[C@H](NC(=O)CCc3ccccc3)C(=O)N12 | 19.97 (≈ 51.9 µM) | >100 |  |  | MIC90 [3]: 1.11 µg/mL (≈ 2.89 µM)
CC1=C(c2nc(C)no2)N2C(=O)[C@@H](NC(=O)COc3ccc(C(F)(F)F)cc3)[C@H]2SC1 | 5.26 (≈ 11.6 µM) | >100 |  |  | 
CCCCOC(=O)C1C(C)=CS[C@@H]2[C@H](NC(=O)COc3ccccc3)C(=O)N12 (some centres not stated) |  | >100 | 1.28 (≈ 3.16 µM) | 0.79 (≈ 1.95 µM) | 
CNC(=O)C1=C(C)CS[C@@H]2[C@H](NC(=O)COc3ccccc3)C(=O)N12 |  | >100 | >36.14 | >36.14 | 

Compound | MIC90 [1] [µg/mL] | MIC90 [2] [µg/mL] | MIC90 [4] [µg/mL] | MIC90 [8] [µg/mL] | other results
CCCc1noc(C2=C(C)CS[C@@H]3[C@H](NC(=O)COc4ccc(Cl)cc4)C(=O)N23)n1 |  | >100 | 3.87 (≈ 8.62 µM) | 1.36 (≈ 3.03 µM) | 
COCC1=C(C)CS[C@@H]2[C@H](NC(=O)COc3ccccc3)C(=O)N12 | >100 | >96.74 |  |  | 
CCOC(=O)C1=C(C)CS[C@@H]2[C@H](NC(=O)CCc3ccc(OC)cc3)C(=O)N12 |  | 21.37 (≈ 52.8 µM) | 0.51 (≈ 1.26 µM) | 0.4 (≈ 0.989 µM) | 
CCCN(O)C(=O)C1=C(C)CS[C@@H]2[C@H](NC(=O)COc3ccccc3)C(=O)N12 |  | >100 | >40.55 | >40.55 | 
CCCCOC(=O)C1=C(C)CS[C@@H]2[C@H](NC(=O)COc3ccc(Cl)cc3)C(=O)N12 |  | >100 | 1.01 (≈ 2.3 µM) | 0.43 (≈ 0.98 µM) | 
COC(=O)C1=C(C)CS[C@@H]2[C@H](NC(=O)[C@@H](c3ccccc3)N(C)C)C(=O)N12 |  | >100 | >38.95 | >38.95 | 
COC[C@H]1C(C)=CS[C@@H]2[C@H](NC(=O)COc3ccccc3)C(=O)N21 |  | >87.82 | >34.84 | >34.84 | 
COc1ccc(OCC(=O)N[C@@H]2C(=O)N3C(c4nc(C)no4)=C(C)CS[C@H]23)cc1 | 14.57 (≈ 35 µM) | >100 |  |  | 
CC1=C(c2nc(C)no2)N2C(=O)[C@@H](NC(=O)OC(C)(C)C)[C@H]2SC1 |  | >100 | 9.16 (≈ 26 µM) | 5.3 (≈ 15 µM) | 
CCCc1noc(C2=C(C)CS[C@@H]3[C@H](NC(=O)CCc4ccc(F)cc4)C(=O)N23)n1 |  | >100 | 0.91 (≈ 2.11 µM) | 0.48 (≈ 1.11 µM) | 
CCCc1noc(C2=C(C)CS[C@@H]3[C@H](NC(=O)CCc4ccc(OC)cc4)C(=O)N23)n1 |  | >100 | 0.67 (≈ 1.51 µM) | 0.37 (≈ 0.836 µM) | 
CCCOC(=O)C1=C(C)CS[C@@H]2[C@H](NC(=O)COc3ccc(Cl)cc3)C(=O)N12 |  | >100 | 1.34 (≈ 3.15 µM) | 0.66 (≈ 1.55 µM) | 
COc1ccc(CCC(=O)N[C@@H]2C(=O)N3C(c4nc(C)no4)=C(C)CS[C@H]23)cc1 |  | >100 | 1.68 (≈ 4.05 µM) | 1.13 (≈ 2.73 µM) | 
COC(=O)C1=C(C)CS[C@@H]2[C@H](NC(=O)COc3ccc(OC)cc3)C(=O)N12 |  | >100 | 4.28 (≈ 10.9 µM) | 2.01 (≈ 5.12 µM) | 
CCCOC(=O)C1C(C)=CS[C@@H]2[C@H](NC(=O)CCc3ccc(OC)cc3)C(=O)N12 (some centres not stated) |  | 49.5 (≈ 118 µM) | <0.23 | 0.21 (≈ 0.502 µM) | 
CCCOC(=O)C1=C(C)CS[C@@H]2[C@H](NC(=O)COc3ccccc3)C(=O)N12 | 1.76 (≈ 4.51 µM) | >100 | 1.05 (≈ 2.69 µM) | 0.64 (≈ 1.64 µM) | MIC90 [9]: 0.64 µg/mL (≈ 1.64 µM); MIC90 [5]: >100 µg/mL; MIC90 [6]: 1.05 µg/mL (≈ 2.69 µM); MIC90 [3]: 0.9 µg/mL (≈ 2.3 µM); Activity [7]: Active
CC1=C(C(=O)O)N2C(=O)[C@@H](NC(=O)Cc3ccc(Cl)cc3)[C@H]2SC1 |  | 81.38 (≈ 222 µM) | >36.68 | >36.68 | 
